Assay results reported in ChEMBL document CHEMBL5724801, “EUbOPEN Chemogenomics Library - Multiplex” (2024).
Values joined by “and” are separate entries in the source; they are usually repeats but may differ in a detail not shown here. Equal entries are not always repeated.

What was measured:
[1] = tested on: Fibroblast; assay: Multiplex assay against human fibroblast; assay type: toxicity, cell-based
Summary of the method: (§1)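 Cells were classed with CellPathfinder machine-learning gating, first as Hoechst high-intensity objects or normal cells, then (normal cells) as healthy, pyknosed or fragmented nuclei, and finally (pyknosed cells) as mitotic or apoptotic. Staining of live cells at seeding used Hoechst33342, BioTracker Green Microtubule Cytoskeleton Dye, MitoTracker Red and Annexin V Alexa Fluor 680, with imaging on a CQ1 microscope at 37°C and 5% CO2 after compound addition. Tubulin, mitochondrial-mass and membrane-permeability phenotypes are per cents of healthy-nucleus cells.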

[2] = tested on: HEK-293T; assay: Multiplex assay against HEK293T; assay type: toxicity, cell-based; conditions: human; summary of the method: as §1
[3] = 12 h, 1 µM, compound concentration 1 uM
[4] = 12 h, 10 µM, compound concentration 10 uM
[5] = 24 h, 1 µM, compound concentration 1 uM
[6] = 24 h, 10 µM, compound concentration 10 uM
[7] = 48 h, 1 µM, compound concentration 1 uM
[8] = 48 h, 10 µM, compound concentration 10 uM

COCCNc1cc(NC(=O)N2CCCc3cc(CN4CCOCC4=O)c(C=O)nc32)ncc1C#N
Population Fragmented Nuclei (%) [1, 3]: 9.19% and 4.72%
Population Healthy Nuclei (%) [1, 3]: 62.7% and 77.36%
Population Hoechst High Intensity Objects (%) [1, 3]: 0%
Population Membrane Permeable-Phenotype (%) [1, 3]: 4.31% and 4.27%
Population Mitochondria Different-Phenotype (%) [1, 3]: 4.31% and 6.71%
Population Mitotic Cells (%) [1, 3]: 92.31% and 76.32%
Population Normal (%) [1, 3]: 100%
Population Pyknosed Nuclei (%) [1, 3]: 28.11% and 17.92%
Population Tubulin-Different-Phenotype (%) [1, 3]: 12.07% and 18.29%
Total Cell Count [1, 3]: 185 and 212
Population Apoptotic (%) [1, 4]: 11.11% and 16.67%
Population Fragmented Nuclei (%) [1, 4]: 13.02% and 4.35%
Population Healthy Nuclei (%) [1, 4]: 54.17% and 72.83%
Population Hoechst High Intensity Objects (%) [1, 4]: 0% and 0.54%
Population Membrane Permeable-Phenotype (%) [1, 4]: 9.62% and 8.21%
Population Mitochondria Different-Phenotype (%) [1, 4]: 20.19% and 13.43%
Population Mitotic Cells (%) [1, 4]: 88.89% and 83.33%
Population Normal (%) [1, 4]: 100% and 99.46%
Population Pyknosed Nuclei (%) [1, 4]: 32.81% and 22.83%
Population Tubulin-Different-Phenotype (%) [1, 4]: 43.27% and 48.51%
Total Cell Count [1, 4]: 192 and 185
Population Fragmented Nuclei (%) [1, 5]: 7.46% and 3.69%
Population Healthy Nuclei (%) [1, 5]: 72.64% and 83.41%
Population Hoechst High Intensity Objects (%) [1, 5]: 0%
Population Membrane Permeable-Phenotype (%) [1, 5]: 4.79% and 2.76%
Population Mitochondria Different-Phenotype (%) [1, 5]: 2.05% and 5.52%
Population Mitotic Cells (%) [1, 5]: 95% and 78.57%
Population Normal (%) [1, 5]: 100%
Population Pyknosed Nuclei (%) [1, 5]: 19.9% and 12.9%
Population Tubulin-Different-Phenotype (%) [1, 5]: 10.27% and 12.15%
Total Cell Count [1, 5]: 201 and 217
Population Apoptotic (%) [1, 6]: 26.32% and 30%
Population Fragmented Nuclei (%) [1, 6]: 10.14% and 8.42%
Population Healthy Nuclei (%) [1, 6]: 71.5% and 70.53%
Population Hoechst High Intensity Objects (%) [1, 6]: 0%
Population Membrane Permeable-Phenotype (%) [1, 6]: 12.84% and 7.46%
Population Mitochondria Different-Phenotype (%) [1, 6]: 15.54% and 15.67%
Population Mitotic Cells (%) [1, 6]: 73.68% and 70%
Population Normal (%) [1, 6]: 100%
Population Pyknosed Nuclei (%) [1, 6]: 18.36% and 21.05%
Population Tubulin-Different-Phenotype (%) [1, 6]: 43.24% and 50.75%
Total Cell Count [1, 6]: 207 and 190
Population Apoptotic (%) [1, 7]: 15.38% and 26.32%
Population Fragmented Nuclei (%) [1, 7]: 7.73% and 4.91%
Population Healthy Nuclei (%) [1, 7]: 86.7% and 86.61%
Population Hoechst High Intensity Objects (%) [1, 7]: 0%
Population Membrane Permeable-Phenotype (%) [1, 7]: 1.49% and 2.58%
Population Mitochondria Different-Phenotype (%) [1, 7]: 7.92% and 1.03%
Population Mitotic Cells (%) [1, 7]: 84.62% and 73.68%
Population Normal (%) [1, 7]: 100%
Population Pyknosed Nuclei (%) [1, 7]: 5.58% and 8.48%
Population Tubulin-Different-Phenotype (%) [1, 7]: 5.45% and 12.89%
Total Cell Count [1, 7]: 233 and 224
Population Apoptotic (%) [1, 8]: 25% and 38.46%
Population Fragmented Nuclei (%) [1, 8]: 13.64% and 8.2%
Population Healthy Nuclei (%) [1, 8]: 79.09% and 84.7%
Population Hoechst High Intensity Objects (%) [1, 8]: 0%
Population Membrane Permeable-Phenotype (%) [1, 8]: 4.02% and 7.74%
Population Mitotic Cells (%) [1, 8]: 75% and 61.54%
Population Normal (%) [1, 8]: 100%
Population Pyknosed Nuclei (%) [1, 8]: 7.27% and 7.1%
Population Tubulin-Different-Phenotype (%) [1, 8]: 24.71% and 43.87%
Total Cell Count [1, 8]: 220 and 183
Population Apoptotic (%) [2, 3]: 8.39% and 10.83%
Population Fragmented Nuclei (%) [2, 3]: 1.89% and 2%
Population Hoechst High Intensity Objects (%) [2, 3]: 0% and 0.66%
Population Membrane Permeable-Phenotype (%) [2, 3]: 0.45% and 0%
Population Mitochondria Different-Phenotype (%) [2, 3]: 40% and 29.63%
Population Mitotic Cells (%) [2, 3]: 91.61% and 89.17%
Population Normal (%) [2, 3]: 100% and 99.34%
Population Pyknosed Nuclei (%) [2, 3]: 38.65% and 80%
Total Cell Count [2, 3]: 370 and 151
Population Apoptotic (%) [2, 4]: 13.28% and 9.24%
Population Fragmented Nuclei (%) [2, 4]: 3.21% and 5.33%
Population Hoechst High Intensity Objects (%) [2, 4]: 0.71% and 0%
Population Membrane Permeable-Phenotype (%) [2, 4]: 0.7% and 4.35%
Population Mitochondria Different-Phenotype (%) [2, 4]: 34.27% and 17.39%
Population Mitotic Cells (%) [2, 4]: 86.72% and 90.76%
Population Normal (%) [2, 4]: 99.29% and 100%
Population Pyknosed Nuclei (%) [2, 4]: 45.71% and 79.33%
Population Tubulin-Different-Phenotype (%) [2, 4]: 22.38% and 30.43%
Total Cell Count [2, 4]: 282 and 150
Population Apoptotic (%) [2, 5]: 12.59% and 11.28%
Population Fragmented Nuclei (%) [2, 5]: 1.33% and 4.05%
Population Hoechst High Intensity Objects (%) [2, 5]: 0%
Population Membrane Permeable-Phenotype (%) [2, 5]: 1.6% and 0%
Population Mitochondria Different-Phenotype (%) [2, 5]: 19.15% and 9.09%
Population Mitotic Cells (%) [2, 5]: 87.41% and 88.72%
Population Normal (%) [2, 5]: 100%
Population Pyknosed Nuclei (%) [2, 5]: 27.19% and 76.88%
Population Apoptotic (%) [2, 6]: 27.05% and 20.97%
